The list is not random: actives were taken first. Their share in the collection is about 2.3%.
Rpn11 block = Rpn11 (PSMD14) deubiquitinase inhibitors, primary screen, biochemical, fluorescence polarization, uHTS. human 26S proteasome, Ub4-pepOG fluorescence polarization; 20S core pre-blocked with epoxomicin. 360,000 compounds, 0.59% hits. inhibition, % at 20 µM. 26S proteasome non-ATPase regulatory subunit 14 (Homo sapiens), O00487;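 active = inhibition at 20 µM, scaled to each plate's controls, above about 33%, limit read from the data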
DNMT1 inh = human DNMT1 methyltransferase inhibitors, primary screen, biochemical, molecular beacon, fluorescence, HinP1I cleavage, uHTS; DNA (cytosine-5)-methyltransferase 1 (Homo sapiens), P26358; inhibition (reported as % activation of signal), % at 10 µM; 360,000 compounds, 0.83% hits; in the data active = inhibition above about 50%
LMPTP block = LMPTP phosphatase inhibitors, primary screen, biochemical, fluorescence intensity, uHTS | Low molecular weight phosphotyrosine protein phosphatase (Homo sapiens), P24666 | recombinant LMPTP-A, OMFP fluorogenic substrate | inhibition, % at 20 µM | 360,000 compounds, 0.22% hits | AID 651560, 2012;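 active = compounds that cut the enzyme signal by at least half of the control window in the single-dose screen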
Target sequence (P24666 whole entry, looked up): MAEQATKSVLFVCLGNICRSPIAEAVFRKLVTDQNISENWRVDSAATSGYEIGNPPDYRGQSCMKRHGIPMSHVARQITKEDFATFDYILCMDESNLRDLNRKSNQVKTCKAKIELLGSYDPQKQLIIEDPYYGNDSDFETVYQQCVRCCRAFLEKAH
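Buffer or medium: Bis-Tris pH 6.0, DTT, detergent; Assay system: LMPTP-A enzyme; Quantity: 0.625 nM enzyme; Detection: endpoint fluorescence intensity; Times: 50 min dark incubation at room temperature; Controls: substrate-only low control, DMSO enzyme-plus-substrate high control; Doses: single 20 µM dose; Read-out: percent inhibition versus substrate-only and uninhibited controls; Reagent: 400 µM OMFP.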
STEP block = STEP phosphatase inhibitors, primary screen, biochemical, fluorescence intensity, uHTS; recombinant STEP, OMFP fluorogenic substrate; 360,000 compounds, 0.25% hits; AID 588621, 2011; inhibition, % at 20 µM; Tyrosine-protein phosphatase non-receptor type 5 (Homo sapiens), P54829;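 active = inhibition at 20 µM, scaled per plate between control wells, above about 37%, limit read from the data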
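System: isolated STEP enzyme; schedule: 20 min enzyme reaction at room temperature, protected from light; medium: Bis-Tris buffer pH 6.0, 2.5 mM DTT, 0.005% Tween 20; signal: fluorescence, 480/540 nm; dosing: single compound dose of 20 µM, 1% DMSO final; also added: OMFP substrate, 25 µM final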
Scp-1 inhibitor = Scp-1 phosphatase inhibitors, primary screen, biochemical, colorimetric, uHTS | Carboxy-terminal domain RNA polymerase II polypeptide A small phosphatase 1 (Homo … | inhibition, % at 20 µM | AID 493091, 2011 | 340,000 compounds, 0.88% hits | Recombinant Scp1, phosphopeptide, malachite green phosphate absorbance;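 active = inhibition above about 50% at 20 µM, limit read from the data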
Target sequence (Q9GZU7 76-261 limits assumed): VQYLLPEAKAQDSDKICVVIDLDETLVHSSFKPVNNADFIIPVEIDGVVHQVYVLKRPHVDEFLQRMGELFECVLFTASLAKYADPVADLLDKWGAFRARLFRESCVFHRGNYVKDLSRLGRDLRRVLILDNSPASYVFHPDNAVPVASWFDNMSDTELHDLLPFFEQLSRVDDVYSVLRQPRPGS
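Material: truncated SCP-1 phosphatase (76-261aa) / Buffer or medium: 50 mM Tris acetate pH 5.5, 0.005% Tween-20, 10 mM MgCl2 / Compound dosing: one concentration, 20 µM, with 1.0% DMSO / Incubation: 45 min room-temperature reaction, 5 min colour, 30 min stabiliser / Detection: colorimetric free-phosphate detection, absorbance 630 nm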
SUMO1-SIM PPI = modulators of SUMO1 protein-protein interactions, primary screen, biochemical, uHTS. SUMO1 binding to a labelled peptide, TR-FRET, 1 h. inhibition, % at 20 µM. 360,000 compounds, 0.33% hits. Small ubiquitin-related modifier 1 (Homo sapiens), P63165; in the data active = inhibition above about 37%
Target sequence (P63165 whole entry, looked up): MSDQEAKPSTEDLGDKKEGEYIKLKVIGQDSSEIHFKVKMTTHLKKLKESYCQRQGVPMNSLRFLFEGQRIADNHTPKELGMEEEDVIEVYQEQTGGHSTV
Scp1 confirm = Scp-1 phosphatase inhibitors, retest, confirmation, biochemical, colorimetric, single concentration; shares compounds with Scp-1 inhibitor; recombinant SCP-1 catalytic domain, phosphate release, malachite green absorbance; inhibition, % at 20 µM; 2,500 compounds, 61% hits
Scp-1 MG ctr = colorimetric readout interference by compounds, confirmation, artefact control for Scp-1 inhibitor project, biochemical, single concentration; shares compounds with Scp-1 inhibitor; apparent inhibition (interference), % at 20 µM; Colorimetric interference counterscreen, malachite green absorbance 630 nm; 2,500 tested, under 10 active; AID 540313, 2011;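 also: compounds added after enzyme reaction finished so only phosphate colour detection is probed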
Scp1 DSF = Scp-1 binding by thermal shift, confirmation, orthogonal assay for Scp-1 inhibitor project, biophysical, differential scanning fluorimetry; shares compounds with Scp-1 inhibitor; Recombinant SCP1, Sypro Orange thermal shift Tm; thermal shift relative to vanadate control, % at 40 µM; 1,500 compounds, 25% hits;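 active = substances whose mean melting-temperature shift, as a percentage of the reference inhibitor's shift, reaches about 5.3%, limit read from the data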
Numbers stand for hits; n = inactive; x = no result shown.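 The calls were made as follows, unless noted: active = inhibition of at least 30% at 20 µM; inactive = the rest.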

SMILES	Rpn11 block	DNMT1 inh	LMPTP block	STEP block	Scp-1 inhibitor	SUMO1-SIM PPI	Scp1 confirm	Scp-1 MG ctr	Scp1 DSF
CC(C)NS(=O)(=O)c1ccc(CCC(=O)N2CCc3ccccc3C2)cc1	n	n	n	n	n	n	x	x	x
NC1=NC[C@H](Cc2ccccc2)N1CCCCC1CCCCC1	n	n	n	n	n	n	x	x	x
COCCCNC1=C(Cl)C(=O)c2ccccc2C1=O	n	n	n	n	n	n	x	x	x
C[N+]1(CCCCSc2ccc(O)cc2)CCCCC1	n	n	n	n	98	n	83	n	n
COc1ccc(CCC(=O)O)c(O)c1	n	n	n	n	52.6	n	45.6	n	n
COC(=O)c1ccccc1NC(=O)c1cc[n+]([O-])cc1	n	n	n	n	n	n	x	x	x
O=C(O)Cc1ccc(N=Nc2c(O)c(C(=O)O)cc3ccccc23)cc1	n	61.0	n	n	50.3	n	72.6	n	27.9
Cn1ccsc1=NC(=O)c1ccc(Cl)c([N+](=O)[O-])c1	n	n	n	n	53.8	n	n	n	x
O=S(=O)(NCc1csc(-c2cccnc2)n1)c1ccc(Br)cc1	n	n	n	n	n	n	x	x	x
O=C(CSc1nc2ccccc2c(=O)n1-c1ccccc1)NCC1CCCO1 (configuration not stated)	n	n	n	n	92	n	n	n	x
C[C@H](CO)N1C[C@H](C)[C@@H](CN(C)C(=O)NC2CCCCC2)Oc2c(NS(=O)(=O)c3cn(C)cn3)cccc2C1=O	n	n	n	n	n	n	x	x	x
Cc1c(NC(=O)CN2C(=O)NC(C)(c3ccccc3)C2=O)c(=O)n(-c2ccccc2)n1C (configuration not stated)	n	n	n	n	n	n	n	n	x
O=C(c1cc(S(=O)(=O)N2CCOCC2)ccc1F)N(Cc1nnc(-c2ccccc2Cl)o1)C1CC1	n	n	n	n	55	n	n	n	x
Nn1c(SCC(=O)NC(=O)NCc2ccco2)nnc1-c1ccc(OC(F)F)cc1	n	n	n	n	63	n	54	n	n
C[C@H](CO)N1C[C@H](C)[C@@H](CN(C)Cc2ccc(Oc3ccccc3)cc2)Oc2c(NS(=O)(=O)c3cn(C)cn3)cccc2C1=O	n	n	n	n	50.1	n	n	n	x
COC(=O)/C=C/c1ccccc1S(=O)(=O)N(Cc1ccccc1)Cc1ccco1	n	n	n	n	73	n	n	n	x
O=[N+]([O-])c1ccc(NN=Cc2ccccc2O)nc1	n	n	n	n	n	n	x	x	x
CC(C)(C)C(=O)Nc1ccc(C(=O)Nc2cc(NC(=O)c3ccc(NC(=O)C(C)(C)C)cc3)cc(C(=O)O)c2)cc1	n	n	n	n	n	n	x	x	x
CCCCCCC(=O)N1CCN(c2cc3c(cc2F)c(=O)c(C(=O)O)cn3CC)CC1	n	n	n	n	n	n	x	x	x
COc1ccc(-c2nnn(CC(=O)N(CC3CCCO3)C(C(=O)NC(C)(C)C)c3ccco3)n2)cc1OC (configuration not stated)	n	n	n	n	n	n	x	x	x
COc1ccc(/C=C2\SC(=S)N(C(Cc3ccccc3)C(=O)O)C2=O)cc1 (configuration not stated)	n	n	n	n	n	n	x	x	x
C=C(C)C(=O)N1CC2(CC(c3cccc(NC(=O)/C=C\C=C/C)c3)=NO2)C[C@H]1C(N)=O (some centres not stated)	n	n	n	n	52	n	55	n	n
Cc1nc(N2CCOCC2)c2c(C)c(C(=O)Nc3ccccc3Cl)sc2n1	n	n	n	n	51.2	n	n	n	x
O=C(CSc1ncccc1-c1nc2ccccc2[nH]1)NCc1ccco1	n	n	n	n	55.5	n	66.4	n	6.5
CCOC(=O)CCn1nc(-c2ccc(Cl)cc2)cc1N	n	n	n	n	89.2	n	n	n	x
SMILES	Rpn11 block	DNMT1 inh	LMPTP block	STEP block	Scp-1 inhibitor	SUMO1-SIM PPI	Scp1 confirm	Scp-1 MG ctr	Scp1 DSF
Cc1cccc(/C=N/NC(=O)c2ccncc2)n1	n	n	n	n	n	n	x	x	x
COC(=O)C1=C(C)N(Cc2ccccc2)C(=NCCc2ccccn2)N[C@H]1c1cccc(F)c1	n	n	n	n	58.5	n	n	n	x
COc1ccc(N(CC(=O)NCc2ccccc2OC)S(=O)(=O)c2ccccc2[N+](=O)[O-])c(OC)c1	n	n	n	n	n	n	x	x	x
CN(Cc1ccc(Cl)s1)C(=O)CCl	n	n	n	n	n	n	x	x	x
Cc1ccc[n+](CC(=O)Nc2ccc(Cl)c([N+](=O)[O-])c2)c1	n	n	n	n	84.3	n	n	n	x
OCC[C@@H]1C[C@@H](O)[C@H](O)[C@@]2(Cc3ccccc3CCO2)O1	n	n	n	n	n	n	x	x	x
Cc1cc(Br)c(NC(=O)CCNC(=O)OCc2ccccc2)cc1C	n	n	n	n	n	n	x	x	x
O=c1c2ccccc2sn1-c1cc(S(=O)(=O)N2CCOCC2)ccc1N1CCCC1	n	n	n	n	88.4	n	55.0	n	n
N#CC1(Nc2cccc(Cl)c2)CCCC1	n	n	n	n	n	n	x	x	x
O=S(=O)([O-])CCC[n+]1ccc(Oc2ccccc2)cc1	n	n	n	n	95.4	n	93.5	n	n
C[n+]1ccccc1/C=C/c1ccc([N+](=O)[O-])cc1	n	n	n	n	n	n	x	x	x
CC(C)OCCCN(C)C1CCN(S(=O)(=O)c2ccc(-c3ccc(=O)[nH]n3)s2)CC1	n	n	n	n	51	n	n	n	x
CC(NC(=O)CCCc1ccccc1)c1ccncc1 (configuration not stated)	n	n	n	n	n	n	x	x	x
NC(=O)c1ccsc1NC(=O)COC(=O)/C=C/c1ccc([N+](=O)[O-])cc1	n	n	64.0	n	70.7	n	58.8	n	n
CSC[C@H]1CN(c2ccccc2)C(=O)[C@@H]1CC(=O)Nc1ccccc1	n	n	n	n	x	n	x	x	x
Cc1noc(C)c1COc1ccc(C(=O)OCC(=O)N2c3ccccc3NC(=O)C2(C)C)cc1	n	n	n	n	69.0	n	45.9	n	n
COc1ccc2c(=O)c3c(=O)n(Cc4ccccc4)c(C(C)C)nc3oc2c1	n	n	n	n	n	n	x	x	x
